Reference: ChEMBL document CHEMBL1821649, “Synthesis, characterization of some benzazoles bearing pyridine moiety: search for novel anticancer agents” (2011)

Legend:
Assay type in all cases: functional
[1] = test system: SW-620; experiment: Antitumor activity against human SW620 cells after 48 hrs by SRB assay; settings: SW-620, 48 h
How it was run: (§1)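 NCI-60 human cancer cell line panel run under the NCI Drug Evaluation Branch protocol. Compounds were first screened at a single dose. Those meeting preset inhibition thresholds were retested at five 10-fold dilutions. Output was percent growth of treated cells, given as % growth inhibition. GI50, TGI and LC50 values were derived from the five-dose data.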

[2] = test system: HCC 2998; experiment: Antitumor activity against human HCC2998 cells after 48 hrs by SRB assay; settings: HCC 2998, 48 h
How it was run: (§2)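 NCI-60 human tumour cell panel run under the National Cancer Institute Drug Evaluation Branch protocol. Compounds passing a single-dose prescreen were retested on all lines at five 10-fold dilutions. Growth was expressed as percent growth of treated cells. Response parameters were GI50 (molar concentration giving 50% growth inhibition), TGI (total growth inhibition) and LC50 (median lethal concentration).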

[3] = test system: Malme-3M; experiment: Antitumor activity against human MALME-3M cells after 48 hrs by SRB assay; how it was run: as §2
[4] = test system: SNB-19; experiment: Antitumor activity against human SNB19 cells after 48 hrs by SRB assay; settings: SNB-19, 48 h; how it was run: as §2
[5] = test system: NCI-H522; experiment: Antitumor activity against human NCI-H522 cells after 48 hrs by SRB assay; settings: NCI-H522, 48 h; how it was run: as §2
[6] = test system: RPMI-8226; experiment: Antitumor activity against human RPMI8226 cells after 48 hrs by SRB assay; settings: RPMI-8226, 48 h; how it was run: as §2
[7] = test system: ACHN; experiment: Antitumor activity against human ACHN cells after 48 hrs by SRB assay; how it was run: as §2
[8] = test system: DU-145; experiment: Antitumor activity against human DU145 cells after 48 hrs by SRB assay; settings: DU-145, 48 h; how it was run: as §2
[9] = test system: SK-OV-3; experiment: Antitumor activity against human SKOV3 cells after 48 hrs by SRB assay; settings: SK-OV-3, 48 h; how it was run: as §2
[10] = test system: NCI-H322M; experiment: Antitumor activity against human NCI-H322M cells after 48 hrs by SRB assay; how it was run: as §2
[11] = test system: SN12C; experiment: Antitumor activity against human SN12C cells after 48 hrs by SRB assay; how it was run: as §2
[12] = test system: RXF 393; experiment: Antitumor activity against human RXF393 cells after 48 hrs by SRB assay; settings: RXF 393, 48 h; how it was run: as §2
[13] = test system: NCI-H23; experiment: Antitumor activity against human NCI-H23 cells after 48 hrs by SRB assay; settings: NCI-H23, 48 h; how it was run: as §2
[14] = test system: SF-539; experiment: Antitumor activity against human SF539 cells after 48 hrs by SRB assay; settings: SF-539, 48 h; how it was run: as §2
[15] = test system: SF-295; experiment: Antitumor activity against human SF295 cells after 48 hrs by SRB assay; settings: SF-295, 48 h; how it was run: as §2
[16] = test system: OVCAR-3; experiment: Antitumor activity against human OVCAR3 cells after 48 hrs by SRB assay; settings: OVCAR-3, 48 h; how it was run: as §2
[17] = test system: HOP-92; experiment: Antitumor activity against human HOP92 cells after 48 hrs by SRB assay; settings: HOP-92, 48 h; how it was run: as §2
[18] = test system: MOLT-4; experiment: Antitumor activity against human MOLT4 cells after 48 hrs by SRB assay; settings: MOLT-4, 48 h; how it was run: as §2
[19] = test system: LOX IMVI; experiment: Antitumor activity against human LOXIMVI cells after 48 hrs by SRB assay; how it was run: as §2
[20] = test system: UACC-257; experiment: Antitumor activity against human UACC257 cells after 48 hrs by SRB assay; settings: UACC-257, 48 h; how it was run: as §1
[21] = test system: SK-MEL-2; experiment: Antitumor activity against human SK-MEL-2 cells after 48 hrs by SRB assay; settings: SK-MEL-2, 48 h; how it was run: as §2
[22] = Antitumor activity against human Hs 578T cells after 48 hrs by SRB assay; how it was run: as §2
[23] = test system: OVCAR-8; experiment: Antitumor activity against human OVCAR8 cells after 48 hrs by SRB assay; settings: OVCAR-8, 48 h; how it was run: as §2
[24] = test system: MCF7; experiment: Antitumor activity against human MCF7 cells after 48 hrs by SRB assay; settings: MCF7, 48 h; how it was run: as §2
[25] = test system: UACC-62; experiment: Antitumor activity against human UACC62 cells after 48 hrs by SRB assay; settings: UACC-62, 48 h; how it was run: as §1
[26] = test system: A549; experiment: Antitumor activity against human A549 cells after 48 hrs by SRB assay; settings: A549, 48 h; how it was run: as §2
[27] = test system: NCI-H460; experiment: Antitumor activity against human NCI-H460 cells after 48 hrs by SRB assay; settings: NCI-H460, 48 h; how it was run: as §2
[28] = test system: HT-29; experiment: Antitumor activity against human HT-29 cells after 48 hrs by SRB assay; settings: HT-29, 48 h; how it was run: as §2
[29] = test system: KM12; experiment: Antitumor activity against human KM12 cells after 48 hrs by SRB assay; settings: KM12, 48 h; how it was run: as §2
[30] = test system: MDA-MB-435; experiment: Antitumor activity against human MDA-MB-435 cells after 48 hrs by SRB assay; settings: MDA-MB-435, 48 h; how it was run: as §2
[31] = test system: SK-MEL-5; experiment: Antitumor activity against human SK-MEL-5 cells after 48 hrs by SRB assay; settings: SK-MEL-5, 48 h; how it was run: as §2
[32] = read-out: LC50 (the source's name)

For `COc1ccc(-c2c(C#N)cnc(N)c2-c2nc3cc(C)c(C)cc3[nH]2)cc1`, the GI50 [1] was 6.76 µM, the TGI [1] was > 100 µM and the CC50 [1, 32] was > 100 µM. For the same compound, the GI50 [2] was 11 µM, the TGI [2] was > 100 µM and the CC50 [2, 32] was > 100 µM. For the same compound, the GI50 [3] was 6 µM, the LC50 [3] was > 100 µM and the TGI [3] was 48.3 µM. For the same compound, the GI50 [4] was 7.06 µM, the LC50 (median lethal concentration) [4] was > 100 µM and the TGI [4] was 57.1 µM. For the same compound, the LC50 [5] was > 100 µM, the GI50 [6] was 32.5 µM and the TGI [6] was > 100 µM. The CC50 [6, 32] was > 100 µM, the GI50 [7] was 3.98 µM and the TGI [7] was > 100 µM. The CC50 [7, 32] was > 100 µM, the GI50 [8] was 6.92 µM and the TGI [8] was 23.8 µM. It also gave a CC50 [8, 32] of 61.8 µM, a GI50 [9] of 4.84 µM and an LC50 [9] of 59.6 µM. The TGI [9] was 18.4 µM, the GI50 [10] was 15.5 µM and the TGI [10] was > 100 µM. For the same compound, the CC50 [10, 32] was > 100 µM, the GI50 [11] was 25.4 µM and the TGI [11] was > 100 µM. For the same compound, the CC50 [11, 32] was > 100 µM, the GI50 [12] was 6.68 µM and the TGI [12] was 20.4 µM. For the same compound, the CC50 [12, 32] was 54.1 µM, the GI50 [13] was 5.37 µM and the LC50 [13] was > 100 µM. For the same compound, the TGI [13] was 33.3 µM, the GI50 [14] was 11.5 µM and the TGI [14] was 41.9 µM. For the same compound, the CC50 [14, 32] was > 100 µM, the GI50 [15] was 6.41 µM and the TGI [15] was 23.4 µM. For the same compound, the CC50 [15, 32] was 68.2 µM, the GI50 [16] was 14.8 µM and the TGI [16] was 30.4 µM. The CC50 [16, 32] was 62.2 µM, the GI50 [17] was 2.65 µM and the LC50 [17] was > 100 µM. For the same compound, the TGI [17] was 16.3 µM, the GI50 [18] was > 100 µM and the LC50 [18] was > 100 µM. For the same compound, the TGI [18] was > 100 µM, the GI50 [19] was 5.74 µM and the TGI [19] was > 100 µM. The CC50 [19, 32] was > 100 µM, the GI50 [20] was 52 µM and the LC50 [20] was > 100 µM. For the same compound, the TGI [20] was > 100 µM, the GI50 [21] was 10.8 µM and the LC50 (median lethal concentration) [21] was > 100 µM. For the same compound, the TGI [21] was 98 µM, the GI50 [22] was 5.87 µM and the TGI [22] was > 100 µM. The CC50 [22, 32] was > 100 µM, the GI50 [23] was 5.2 µM and the LC50 (median lethal concentration) [23] was > 100 µM. For the same compound, the TGI [23] was 26.8 µM, the GI50 [24] was 6.34 µM and the TGI [24] was > 100 µM. For the same compound, the CC50 [24, 32] was > 100 µM, the GI50 [25] was 72.2 µM and the LC50 [25] was > 100 µM. For the same compound, the TGI [25] was > 100 µM, the GI50 [26] was 6.54 µM and the TGI [26] was 72.5 µM. The CC50 [26, 32] was > 100 µM, the GI50 [27] was 18.1 µM and the LC50 (median lethal concentration) [27] was > 100 µM. For the same compound, the TGI [27] was > 100 µM, the GI50 [28] was 4.79 µM and the TGI [28] was > 100 µM. The CC50 [28, 32] was > 100 µM, the GI50 [29] was 3.47 µM and the TGI [29] was > 100 µM. For the same compound, the CC50 [29, 32] was > 100 µM, the GI50 [30] was 1.95 µM and the LC50 (median lethal concentration) [30] was 100 µM. The TGI [30] was 5.39 µM, the GI50 [31] was 8.78 µM and the LC50 [31] was > 100 µM. For the same compound, the TGI [31] was > 100 µM.
